According to ChEMBL document CHEMBL1649278, “Characterization of a new metallo-beta-lactamase gene, bla(NDM-1), and a novel erythromycin esterase gene carried on a unique genetic structure in Klebsiella pneumoniae sequence type 14 from India” (2009):
In brackets after ≈: the same amount, converted by molar mass.

How the values were obtained:
[1] = test system: Escherichia coli; assay: Antibacterial activity against Escherichia coli TOP10 harboring beta-lactamase NDM-1 by Etest method; assay type: functional
Summary of the method: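 Fragments from BamHI, EcoRI or HindIII digests of K. pneumoniae 05-506 DNA were cloned into vector pK18 and electroporated into E. coli TOP10. Transformants were selected on LB agar with X-gal (30 μg/ml), ceftazidime (6 μg/ml) and kanamycin (25 μg/ml). Susceptibility read by Etest.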

[2] = test system: Escherichia coli; assay: Antibacterial activity against Escherichia coli J53 by Etest method; assay type: functional
[3] = test system: Escherichia coli; assay: Antibacterial activity against Escherichia coli NF-NDM-1 by Etest method; assay type: functional
[4] = test system: Klebsiella pneumoniae; assay: Antibacterial activity against Klebsiella pneumoniae 05-560 by Etest method; assay type: functional
[5] = test system: Escherichia coli; assay: Antibacterial activity against Escherichia coli J53 harboring beta-lactamase NDM-1 by Etest method; assay type: functional
Summary of the method: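 Transconjugant of E. coli J53 recipient, mated with donor on blood agar without selection for 18 h. Selected on MacConkey agar with sodium azide (100 μg/ml) plus ceftazidime (8 μg/ml). Transfer confirmed by indole test and PCR for the MBL gene. Susceptibility read by Etest.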

[6] = test system: Escherichia coli; assay: Antibacterial activity against Escherichia coli TOP10 by Etest method; assay type: functional
[7] = test system: Klebsiella pneumoniae; assay: Ratio of Kcat to Km for Klebsiella pneumoniae 05-560 beta-lactamase IMP1
[8] = test system: Klebsiella pneumoniae; assay: Activity of Klebsiella pneumoniae 05-560 beta-lactamase IMP1 by spectrophotometry
[9] = substrate: CO/N=C(\C(=O)N[C@@H]1C(=O)N2C(C(=O)O)=C(COC(C)=O)CS[C@H]12)c1csc(N)n1; assay: (§1) Activity of Klebsiella pneumoniae 05-560 beta-lactamase NDM-1 by spectrophotometry
Summary of the method: (§2)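 NDM-1 was expressed as a His-trx fusion. The cleared lysate (12,000 rpm, 30 min, 4°C) was bound to Ni-NTA agarose and eluted with 300 mM imidazole. The tag was cut off with TEV protease, and the protein was finished by GS320 gel filtration.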

[10] = substrate: C[C@@H](O)[C@H]1C(=O)N2C(C(=O)O)=C(SCCNC=N)C[C@H]12; assay: as §1; summary of the method: as §2
[11] = substrate: CO/N=C(\C(=O)N[C@@H]1C(=O)N2C(C(=O)[O-])=C(C[N+]3(C)CCCC3)CS[C@H]12)c1csc(N)n1; assay: as §1; summary of the method: as §2
[12] = substrate: CC(=O)OCC1=C(C(=O)O)N2C(=O)[C@@H](NC(=O)Cc3cccs3)[C@H]2SC1; assay: as §1; summary of the method: as §2
[13] = substrate: CO[C@@]1(NC(=O)Cc2cccs2)C(=O)N2C(C(=O)O)=C(COC(N)=O)CS[C@@H]21; assay: as §1; summary of the method: as §2
[14] = substrate: CC1(C)S[C@@H]2[C@H](NC(=O)Cc3ccccc3)C(=O)N2[C@H]1C(=O)O; assay: as §1; summary of the method: as §2
[15] = substrate: CC(C)(O/N=C(\C(=O)N[C@@H]1C(=O)N2C(C(=O)[O-])=C(C[n+]3ccccc3)CS[C@H]12)c1csc(N)n1)C(=O)O; assay: as §1; summary of the method: as §2
[16] = substrate: CC1(C)S[C@@H]2[C@H](NC(=O)[C@H](N)c3ccccc3)C(=O)N2[C@H]1C(=O)O; assay: as §1; summary of the method: as §2
[17] = substrate: CCN1CCN(C(=O)N[C@@H](C(=O)N[C@@H]2C(=O)N3[C@@H]2SC(C)(C)[C@@H]3C(=O)O)c2ccccc2)C(=O)C1=O; assay: as §1; summary of the method: as §2
[18] = substrate: CO/N=C(\C(=O)N[C@@H]1C(=O)N2C(C(=O)O)=C(COC(C)=O)CS[C@H]12)c1csc(N)n1; assay: (§3) Ratio of Kcat to Km for Klebsiella pneumoniae 05-560 beta-lactamase NDM-1; summary of the method: as §2
[19] = substrate: C[C@@H](O)[C@H]1C(=O)N2C(C(=O)O)=C(SCCNC=N)C[C@H]12; assay: as §3; summary of the method: as §2
[20] = substrate: CO/N=C(\C(=O)N[C@@H]1C(=O)N2C(C(=O)[O-])=C(C[N+]3(C)CCCC3)CS[C@H]12)c1csc(N)n1; assay: as §3; summary of the method: as §2
[21] = substrate: CC(=O)OCC1=C(C(=O)O)N2C(=O)[C@@H](NC(=O)Cc3cccs3)[C@H]2SC1; assay: as §3; summary of the method: as §2
[22] = substrate: CO[C@@]1(NC(=O)Cc2cccs2)C(=O)N2C(C(=O)O)=C(COC(N)=O)CS[C@@H]21; assay: as §3; summary of the method: as §2
[23] = substrate: CC1(C)S[C@@H]2[C@H](NC(=O)Cc3ccccc3)C(=O)N2[C@H]1C(=O)O; assay: as §3; summary of the method: as §2
[24] = substrate: CC(C)(O/N=C(\C(=O)N[C@@H]1C(=O)N2C(C(=O)[O-])=C(C[n+]3ccccc3)CS[C@H]12)c1csc(N)n1)C(=O)O; assay: as §3; summary of the method: as §2
[25] = substrate: CC1(C)S[C@@H]2[C@H](NC(=O)[C@H](N)c3ccccc3)C(=O)N2[C@H]1C(=O)O; assay: as §3; summary of the method: as §2
[26] = substrate: CCN1CCN(C(=O)N[C@@H](C(=O)N[C@@H]2C(=O)N3[C@@H]2SC(C)(C)[C@@H]3C(=O)O)c2ccccc2)C(=O)C1=O; assay: as §3; summary of the method: as §2

C[C@@H](O)[C@H]1C(=O)N2C(C(=O)O)=C(S[C@@H]3CN[C@H](C(=O)N(C)C)C3)[C@H](C)[C@H]12 [MEROPENEM]
MIC [1]: 12 mg/L (≈ 31.3 µM) | MIC [2]: 0.064 mg/L (≈ 0.167 µM) | MIC [3]: > 32 mg/L | MIC [4]: > 256 mg/L | MIC [5]: > 32 mg/L | MIC [6]: 0.064 mg/L (≈ 0.167 µM)

CC(C)(O/N=C(\C(=O)N[C@@H]1C(=O)N2C(C(=O)[O-])=C(C[n+]3ccccc3)CS[C@H]12)c1csc(N)n1)C(=O)O [CEFTAZIDIME]
kcat/Km [7]: 180000 M⁻¹ s⁻¹ | MIC [1]: > 256 mg/L | MIC [2]: 0.125 mg/L (≈ 0.229 µM) | MIC [3]: > 256 mg/L | MIC [4]: > 256 mg/L | MIC [5]: > 256 mg/L | Km [8]: 44 µM | kcat [8]: 8 s⁻¹ | MIC [6]: 1 mg/L (≈ 1.83 µM)

CO/N=C(\C(=O)N[C@@H]1C(=O)N2C(C(=O)O)=C(COC(N)=O)CS[C@H]12)c1ccco1 [CEFUROXIME]
MIC [1]: > 256 mg/L | MIC [2]: 8 mg/L (≈ 18.9 µM) | MIC [3]: > 256 mg/L | MIC [4]: > 256 mg/L | MIC [5]: > 256 mg/L | MIC [6]: 8 mg/L (≈ 18.9 µM)

CC(=O)OCC1=C(C(=O)O)N2C(=O)[C@@H](NC(=O)Cc3cccs3)[C@H]2SC1 [CEPHALOTHIN]
kcat/Km [7]: 2.4e+06 M⁻¹ s⁻¹ | MIC [1]: > 256 mg/L | MIC [2]: 4 mg/L (≈ 10.1 µM) | MIC [3]: > 256 mg/L | MIC [4]: > 256 mg/L | MIC [5]: > 256 mg/L | Km [8]: 21 µM | kcat [8]: 48 s⁻¹ | MIC [6]: 8 mg/L (≈ 20.2 µM)

O=C(O)c1cn(C2CC2)c2cc(N3CCNCC3)c(F)cc2c1=O [CIPROFLOXACIN]
MIC [2]: 0.032 mg/L (≈ 0.0966 µM) | MIC [4]: > 256 mg/L | MIC [5]: 0.047 mg/L (≈ 0.142 µM)

C[C@@H](O)[C@H]1C(=O)N2C(C(=O)O)=C(SCCNC=N)C[C@H]12 [IMIPENEM ANHYDROUS]
kcat/Km [7]: 1.2e+06 M⁻¹ s⁻¹ | MIC [1]: 12 mg/L (≈ 40.1 µM) | MIC [3]: > 32 mg/L | MIC [4]: > 256 mg/L | MIC [5]: 16 mg/L (≈ 53.4 µM) | Km [8]: 39 µM | kcat [8]: 46 s⁻¹ | MIC [6]: 0.094 mg/L (≈ 0.314 µM)

CC1(C)S[C@@H]2[C@H](NC(=O)Cc3ccccc3)C(=O)N2[C@H]1C(=O)O
kcat/Km [7]: 620000 M⁻¹ s⁻¹ | Km [8]: 520 µM | kcat [8]: 320 s⁻¹

COLISTIN
MIC [1]: 0.38 mg/L | MIC [2]: 0.25 mg/L | MIC [3]: 0.25 mg/L | MIC [4]: 0.75 mg/L | MIC [5]: 0.25 mg/L | MIC [6]: 0.38 mg/L

B1: Metallo-beta-lactamase type 2 (Klebsiella pneumoniae), C7C422 (protein)
chain: MELPNIMHPVAKLSTALAAALMLSGCMPGEIRPTIGQQMETGDQRFGDLVFRQLAPNVWQHTSYLDMPGFGAVASNGLIVRDGGRVLVVDTAWTDDQTAQILNWIKQEINLPVALAVVTHAHQDKMGGMDALHAAGIATYANALSNQLAPQEGMVAAQHSLTFAANGWVEPATAPNFGPLKVFYPGPGHTSDNITVGIDGTDIAFGGCLIKDSKAKSLGNLGDADTEHYAASARAFGAAFPKASMIVMSHSAPDSRAAITHTARMADKLR
Km [9]: 10 µM | kcat [9]: 6 s⁻¹ | Km [10]: 94 µM | kcat [10]: 20 s⁻¹ | Km [11]: 77 µM | kcat [11]: 13 s⁻¹ | Km [12]: 10 µM | kcat [12]: 4 s⁻¹ | kcat [13]: 1 s⁻¹ | Km [14]: 16 µM | kcat [14]: 11 s⁻¹ | Km [15]: 181 µM | kcat [15]: 5 s⁻¹ | Km [16]: 22 µM | kcat [16]: 15 s⁻¹ | kcat [17]: 14 s⁻¹ | kcat/Km [18]: 580000 M⁻¹ s⁻¹ | kcat/Km [19]: 210000 M⁻¹ s⁻¹ | kcat/Km [20]: 170000 M⁻¹ s⁻¹ | kcat/Km [21]: 400000 M⁻¹ s⁻¹ | kcat/Km [22]: 20000 M⁻¹ s⁻¹ | kcat/Km [23]: 680000 M⁻¹ s⁻¹ | kcat/Km [24]: 30000 M⁻¹ s⁻¹ | kcat/Km [25]: 660000 M⁻¹ s⁻¹ | kcat/Km [26]: 1.17e+06 M⁻¹ s⁻¹
